# The list is not random: actives were taken first. Their share in the collection is about 5.3%.
# PLK1 inh = inhibitors of human PLK1 kinase | P53350 | inhibition, % at 10 µM | recombinant PLK1 kinase, TR-FRET peptide phosphorylation | AID 619 | 97,000 compounds, 0.53% hits;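 active = inhibition of 50% or more in the single-concentration screen; inactive = inhibition below 50%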
# Plk1 PBD FP = blocks phosphopeptide binding to human Plk1 polo box domain | Plk1 PBD phosphopeptide binding, fluorescence polarization | inhibition, %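 (tested at about 20 µM)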 | 97,000 compounds, 0.13% hits; in the data active = inhibition above about 34%, passing the limit was not always enough
# Cav3 T inh = blocks human Cav3.2 T-type calcium channel | Cav3.2-expressing cells, Fluo-4 calcium fluorescence FDSS; active compounds read low | 100,000 compounds, 4% hits | B-score at 10 µM | AID 449739 | O95180;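 active = single-dose well whose peak fluorescence ratio is a statistical outlier from its plate by either plate-standardised score or position-corrected B-score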
# HIV Rev-RRE inh = disrupts HIV-1 Rev binding to RRE RNA; P05866; Rev peptide-RRE RNA binding, FRET; inhibition, % at 8 µM; 97,000 compounds, 0.79% hits;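 active = inhibition above the screen-wide mean plus 3 SD, cut at about 35% in these data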
# Target sequence (P05866 whole entry, looked up): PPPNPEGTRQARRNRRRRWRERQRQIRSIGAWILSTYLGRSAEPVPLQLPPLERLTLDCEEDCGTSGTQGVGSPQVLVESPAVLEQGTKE
#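 Assay system: Labelled RRE RNA duplex and labelled Rev peptide | Times: 5 min preincubation and 15 min binding, 25 °C | Detection: FRET, ex 480 nm, em 540 and 671 nm | Evaluation: % inhibition of FRET ratio versus controls | Benchmarks: DMSO wells as 0% and neomycin B wells as 100% inhibition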
# EphB4 ephrin blk = EphB4-ephrin-B2 interaction antagonism | P54760 | EphB4 LBD / TNYL-RAW-Alexa532 peptide, fluorescence polarization | inhibition, % at 7 µM | 97,000 compounds, 0.15% hits | AID 720;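 active = inhibition above the screen-wide mean inhibition plus 3 SD, cut at about 15% in these data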
# FAK inh = blocks human focal adhesion kinase activity; 97,000 compounds, 0.84% hits; inhibition, %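 (tested at 7 µM)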; biochemical FAK kinase activity assay; AID 727; Q05397; in the data active = inhibition above about 19%
# Hits are given with their value; 0 = inactive; - = not tested or not shown; [ ] = remark or other dose.
SMILES,PLK1 inh,Plk1 PBD FP,Cav3 T inh,HIV Rev-RRE inh,EphB4 ephrin blk,FAK inh
Cc1nnc(NCc2ccco2)c2ccccc12,0,0,0,0,0,0
CCN(CC)CCn1c(NCc2ccco2)nc2ccccc21,0,0,0,0,0,0
CCc1nc(SCc2cccnc2)[nH]c(=O)c1C,-,-,0,-,-,-
O=C(NC(Cc1ccccc1)c1nc2ccccc2[nH]1)C1CC(=O)N(c2ccc3c(c2)OCCO3)C1 (centres undefined),0,0,0,0,15.4,0
CNC(=O)Nc1cccc(C(F)(F)F)c1,0,0,0,0,0,0
CC(C)(C)C(=O)[C@@H]1[C@@H]2C(=O)N(Cc3ccccc3)C(=O)[C@@H]2[C@H]2c3ccccc3C=CN12,0,0,0,0,0,0
CC(C)Sc1nnc([C@H](Cc2c[nH]c3ccccc23)NC(=O)OC(C)(C)C)o1,0,0,-4.1,0,0,0
CCN1C=CC2=C(C#N)C(N)C(C#N)(C#N)C(c3ccccc3C(F)(F)F)C2C1 (centres undefined),0,0,0,58,0,0
CCCC(C(=O)NCc1ccco1)N(C(=O)CNS(=O)(=O)c1ccccc1)c1ccccc1OC (centres undefined),0,0,-5.4,0,0,0
O=C(CSc1nnc(-c2cccs2)n1Cc1ccco1)Nc1ccc2c(c1)OCO2,0,0,0,0,0,0
O=[N+]([O-])/C=C/c1cn(Cc2ccc(F)cc2)c2ccccc12,0,0,0,0,16,0
COc1ccc(C(C(=O)NC2CCCCC2)N(Cc2cccs2)C(=O)Cc2c[nH]c3ccccc23)cc1 (centres undefined),0,0,-6.4,0,0,0
CCSc1nnc2c(n1)OC(c1ccc(C(=O)O)cc1)N(C(C)=O)c1ccccc1-2 (centres undefined),65,0,0,0,0,0
COc1cc(CC(=O)NCCc2ccc(S(N)(=O)=O)cc2)cc(OC)c1OC,0,0,0,0,0,0
CN(Cc1ccccc1)C(NC(=O)c1ccccc1)C(Cl)(Cl)Cl (centres undefined),0,0,-5.69,0,0,0
O=C(Nc1ccccc1)C1Cc2ccccc2CN1C(=O)c1ccco1 (centres undefined),0,0,0,0,0,0
C=CCOC(=O)C1=C(C)OC(N)=C(C#N)C1c1c(C)nn(-c2ccccc2)c1Cl (centres undefined),0,0,-9.2,0,0,0
O=S(=O)(Nc1ccc(N2CCCCC2)cc1)c1cccs1,0,0,0,0,0,0
CC1CCCN(C(=O)C(C)Sc2nc(-c3ccccc3)cc(C(F)(F)F)n2)C1 (centres undefined),0,0,0,0,0,0
O=C(NCCc1ccccc1)c1ccc2nc(-c3ccco3)c(-c3ccco3)nc2c1,0,0,-11,0,0,0
CCOC(=O)C1Cn2c(nc3c(c2=O)C(C)(C)Cc2ccccc2-3)S1 (centres undefined),0,0,-6.4,0,0,0
NC(=O)CC(NC(=O)Cc1ccc(Br)cc1)c1ccc(NCc2ccc(F)cc2)c([N+](=O)[O-])c1 (centres undefined),-,-,0,-,-,-
CC(C)Oc1ccc(Cl)cc1Nc1nc(NCCO)nc(N2CCCC2)n1,-,-,0,-,-,-
O=C(CCn1nc(-c2ccccc2)c2ccccc2c1=O)N1CCN(c2ccccc2)CC1,0,0,-5.3,0,0,0
CCOc1nc(Nc2ccc(OC)c(Cl)c2)nc(OCC)n1,0,0,0,0,0,0
SMILES,PLK1 inh,Plk1 PBD FP,Cav3 T inh,HIV Rev-RRE inh,EphB4 ephrin blk,FAK inh
COc1cc(-c2ccc3oc(-c4ccsc4)cc3c2)cc(OC)c1OC,-,-,0,-,-,-
CCn1c(C(=O)N2CCc3ccccc3C2)cc2sccc21,0,0,-5.6,0,0,0
COc1ccc(CN2C(=O)[C@H]3Cc4c([nH]c5ccccc45)C(C)(C)N3C2=O)cc1,-,-,0,-,-,-
Cn1cnnc1SCC(=O)Nc1ccc2nc(SCc3ccccc3Cl)sc2c1,0,0,0,0,0,0
CN(C)C=C1C(=O)c2ccccc2C1=O,0,0,0,0,0,0
CCc1nnc(NC(=O)CSc2nnc(-c3ccccc3O)n2-c2ccc(C)cc2C)s1,0,0,-9,0,0,0
CCC(C(=O)NCc1ccco1)N(C(=O)CNS(=O)(=O)c1ccccc1)C1CCCCC1 (centres undefined),0,0,0,0,0,0
Cc1ccc(N(Cc2ccc([N+](=O)[O-])cc2)C(=O)c2ccco2)cc1,0,0,-6.7,0,0,0
COC(=O)c1ccc2c(c1)NC(=O)C1CCCN21 (centres undefined),-,-,-4.3,-,-,-
CCC1=C(OC(=O)N(CC)CC)N2C(=O)OC(=NCCc3c[nH]c4ccccc34)[C@]2(Cc2ccccc2)[C@H]2C1=CC[C@H]1C(=O)N(C)C(=O)[C@H]12,-,-,0,-,-,-
CCN(CC)C(=O)c1[nH]cnc1C(=O)N[C@@H](C)C(=O)OC(C)(C)C,-,-,0,-,-,-
CC(=O)c1cc(NC(=O)c2cccc(C(F)(F)F)c2)c(=O)oc1/C=C/N(C)C,0,0,0,127[fluorescence artefact?],0,0
Nc1nonc1-c1nc2ccccc2n1CC(=O)N/N=C\c1ccc(-c2ccc(Cl)cc2)o1,0,0,0,0,0,0
CC1=CC(C)=Nc2ccccc2N1,0,0,0,47,0,0
CCN1CCN(c2ncnc3c2sc(=S)n3-c2ccccc2)CC1,-,-,0,-,-,-
COc1ccc(-n2c(-c3ccc(F)cc3)cnc2SCC(=O)NCc2ccco2)cc1,0,0,-5.7,0,0,0
Cc1csc(SCC(=O)c2cc(C)n(Cc3cccs3)c2C)n1,0,0,-4.01,0,0,0
C=C(C)Cn1c(-c2ccccc2)nc2ccccc21,0,0,-4.07,0,0,0
O=C(c1ccco1)N1CCN(CC(O)Cn2c3ccccc3c3ccccc32)CC1 (centres undefined),0,0,-4.84,0,0,0
Clc1ccc(Cn2cc(/C=N/n3cnnc3)c3ccccc32)cc1,-,-,0,-,-,-
CC(Sc1ccc(Cl)cc1)C(=O)NCc1ccc2c(c1)OCO2 (centres undefined),0,0,-5.8,0,0,0
Cn1c(SCCCC(=O)c2ccc(Br)cc2)nnc1-c1ccncc1,0,0,-,0,0,0
CCOC(=O)[C@H](CCc1ccccc1)N[C@@H](C)C(=O)N1[C@H](C(=O)O)C[C@@H]2CCC[C@@H]21,-,-,0,-,-,-
COc1cccc(C(=O)Nc2nnc(-c3cccs3)s2)c1,0,0,0,0,0,0

# Assay outcomes (PubChem)
